In the library only some 1.5% were active in any assay of this set; here they are far more common.
Apaf-1 inh: inhibitors of human Apaf-1 apoptosome, primary screen, biochemical, DEVD-Rh110 fluorescence, uHTS | hit rate 0.71% among 330,000 | reconstituted apoptosome caspase-3 activity | AID 489030, 2010 | inhibition, % at 20 µM | Apoptotic protease-activating factor 1 (Homo sapiens), O14727; active means inhibition of at least 40% at 20 µM;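 further: plate controls were DMSO wells for no effect and DEVD-CHO caspase inhibitor wells for full effect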
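System: Apoptosome proteins | Medium: Hepes pH 7.5 with detergent and BSA | Also added: Cytochrome c trigger plus (Z-DEVD)2-Rh110 caspase-3 substrate | Incubation: 30 min compound preincubation, 50 min activation, room temperature | Detection: Rhodamine 110 fluorescence at Ex 480/Em 540 nm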
UCH37 DUB inh: inhibitors of human UCH37 deubiquitinase, primary screen, biochemical, Ub-AMC cleavage, fluorescence | hit rate 0.33% among 330,000 | purified proteasome/UCH37 | inhibition, % (no concentration beside the values) | AID 588478, 2011 | Ubiquitin carboxyl-terminal hydrolase isozyme L5 (Homo sapiens), Q9Y5K5;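 active means mean inhibition over replicate wells above about 20%, limit read from the data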;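 further: 0% = compound-free wells with enzyme and 100% = wells lacking proteasome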
Target sequence (Q9Y5K5 whole entry, looked up): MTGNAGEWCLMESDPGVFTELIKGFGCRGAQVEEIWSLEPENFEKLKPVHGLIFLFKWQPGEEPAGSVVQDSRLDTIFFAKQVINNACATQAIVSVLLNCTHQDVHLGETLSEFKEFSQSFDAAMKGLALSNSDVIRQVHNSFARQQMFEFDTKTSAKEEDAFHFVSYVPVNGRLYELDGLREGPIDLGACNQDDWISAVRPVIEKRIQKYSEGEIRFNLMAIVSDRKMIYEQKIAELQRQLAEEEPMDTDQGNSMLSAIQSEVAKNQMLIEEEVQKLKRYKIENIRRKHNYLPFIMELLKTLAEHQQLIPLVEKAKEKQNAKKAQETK
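system = Proteasome-associated human UCH37 deubiquitinase | amount = 0.15 nM proteasome as dispensed | medium = pH 7.4 Tris-HCl (50 mM) with ovalbumin, ATP-MgCl2, DTT | incubation = 30 min preincubation with enzyme, 25 min cleavage at room temperature | detection = AMC fluorescence 355/460 nm | read-out basis = percent inhibition | controls = no-proteasome and no-compound wells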
UBC13 inh: UBC13 polyubiquitin chain formation inhibitors, primary screen, biochemical, TR-FRET, uHTS | AID 485273, 2010 | inhibition, % at 20 µM | Ubiquitin-conjugating enzyme E2 N (Homo sapiens), P61088 | hit rate 0.47% among 330,000; in the data active means inhibition above about 45%, passing the limit was not always enough
Target sequence (P61088 whole entry, looked up): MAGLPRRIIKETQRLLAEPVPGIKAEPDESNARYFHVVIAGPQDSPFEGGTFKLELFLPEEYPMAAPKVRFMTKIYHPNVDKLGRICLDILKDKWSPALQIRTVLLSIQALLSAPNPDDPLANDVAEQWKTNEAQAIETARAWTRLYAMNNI
PREPL inhibitor: PREPL enzyme inhibitors, primary screen, biochemical, fluorescence polarization. Prolyl endopeptidase-like (Homo sapiens), Q4J6C6. recombinant PREPL, fluorescence polarization activity-based probe. inhibition, % at 5.96 µM. hit rate 0.68% among 320,000. AID 2751, 2010;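 further: 0% = enzyme with DMSO and 100% = wells lacking enzyme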
PREPL confirm: human PREPL enzyme inhibitors, confirmation, biochemical, fluorescence polarization; AID 2803, 2010; recombinant PREPL, fluorescence polarization activity probe; hit rate 67% among 2,000; shares compounds with PREPL inhibitor; inhibition, % at 5.96 µM;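 further: 0% = protein with DMSO and 100% = wells lacking protein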
Starred values were filed as active, the others as inactive; i = inactive; ? = inconclusive; . = no result shown. Unless noted, no stated cut-off is given here; in the data, active means inhibition above about 43%; inactive means the rest.

SMILES	Apaf-1 inh	UCH37 DUB inh	UBC13 inh	PREPL inhibitor	others
O=C(NN=Cc1ccc(OC(=O)c2ccccc2)c([N+](=O)[O-])c1)c1ccc(O)cc1	.	11.2	.	.
Cc1cc(C)c2c(N)c(C(=O)NN=Cc3cccs3)sc2n1	.	-67.0	.	.
CC1(C)Cc2c(sc3nc(NN=Cc4ccccc4)[nH]c(=O)c23)CO1	.	-474.0	.	.
CC(=O)NC(=S)NNC(=O)COc1ccc([N+](=O)[O-])cc1	-0.3	2.9	12.9	5.5
Cc1ccc(OC(=O)CN2C(=O)c3ccccc3C2=O)cc1C	8.1	6.1	-3.2	-1.0
CCOc1ccc(-c2cc(C(=O)NCCCn3ccnc3)c3ccccc3n2)cc1	-5.9	-150.7	16.5	-0.3
CCOC(=O)c1cc(-c2ccc(Cl)cc2)nc2c1c(C)nn2CCC#N	19.2	-28.8	?	6.1
N#C/C(=C\c1ccc(OC(=O)c2cccs2)cc1)c1nc2ccccc2[nH]1	14.5	-13.9	-14.6	55.3*	PREPL confirm=12.4
COc1cccc(C(=O)NN=C(CCC(=O)O)c2ccccc2)c1	.	4.8	.	.
COC(=O)C1=C(C(=O)OC)[C@@H]2N(C)c3ccccc3[C@@]23C[C@@H](C(=O)OC)N(C(=O)c2cccs2)C3=N1	6.3	2.0	-3.1	-1.4
Cc1cc(N/N=C/c2ccc(O)cc2O)nc(N2CCOCC2)n1	31.1	.	-9.0	10.3
Cc1ccc(C=Nc2ccc(N(C)C)cc2)o1	51.1*	7.9	-5.3	39.8
N#C/C(=C/c1ccc(O)c(O)c1)c1nc2ccccc2[nH]1	2.3	.	-132.3	59.7*	PREPL confirm=47.5*
CCN1/C(=C/c2ccc3cccc(C)c3[n+]2CC)Sc2ccccc21	14.1	12.5	i	60.4*
N#C/C(=C\C1CC2C=CC1C2)c1nc2ccccc2[nH]1 (stereo not drawn)	9.3	-4.0	6.9	48.0*	PREPL confirm=8.8
CCC(C)(C)C1CCC(=NNc2nc3ccccc3[nH]2)CC1 (stereo not drawn)	7.2	3.8	-17.1	29.1
COc1ccc(C(C)=NNC(=O)Cc2ccc(Cl)cc2)cc1	.	1.2	.	.
CCOc1ccccc1CNC(=O)C1CCN(c2nnc(C)c3c(C)n(-c4ccc(C)cc4)nc23)CC1	41.0*	.	15.3	22.8
CC(=O)Nc1ccc(C(=O)Cn2c3[n+](c4c(F)c(F)ccc42)CCCCC3)cc1	-2.1	0.1	7.1	47.2*	PREPL confirm=56.3*
COC(=O)CCC(=O)OC1(C)C(=O)C=C2C=C(C3CC3)N(CCc3c[nH]c4ccccc34)C=C2C1=O (stereo not drawn)	28.4	2.9	-30.6	63.3*	PREPL confirm=52.1*
CC#C[C@]1(O)CC[C@H]2[C@@H]3CCC4=CC(=O)CCC4=C3[C@@H](c3ccc(N(C)C)cc3)C[C@@]21C	18.2	3.1	-12.2	49.9*	PREPL confirm=46.5*
O=C(O)C1=CC(=C(c2ccc(O)c(C(=O)O)c2)c2ccc(O)c(C(=O)O)c2)C=CC1=O	.	.	.	79.7*
O=C1OCCN1C(=O)[C@H]1[C@H](c2ccc(F)cc2)C(c2cccc(Cl)c2)=NN1c1ccccc1	28.0	-388.8	.	.
C(=N\Nc1nc2ccccc2[nH]1)/c1cccc2cccnc12	23.6	.	-13.1	62.8*	PREPL confirm=52.6*
COc1ccc(-c2cc3c(=O)n(CC(=O)NCCCN4CCC(N5CCCCC5)CC4)ncn3n2)cc1	18.2	-37.7	27.1	7.8
SMILES	Apaf-1 inh	UCH37 DUB inh	UBC13 inh	PREPL inhibitor	others
COC(=O)C1=C(C(=O)OC)[C@@H]2N(C)c3ccc(OC)cc3[C@@]23C[C@@H](C(=O)OC)N(C(=O)c2cccs2)C3=N1	-5.3	41.9*	-7.9	-2.1
C(=NNc1ccc(-n2ccnc2)nn1)c1ccccc1	.	0.7	.	.
CCOC(=O)N1CCN(C(=O)c2ccc(S(=O)(=O)Nc3ccccc3)cc2)CC1	-2.7	-0.1	5.6	4.0
O=[N+]([O-])c1ccc(C(O)CN=Cc2ccc(O)cc2O)cc1 (stereo not drawn)	-11.6	7.7	-0.9	48.5*	PREPL confirm=10.8
CN(Cc1ccccc1)C(=O)c1[nH]cnc1C(=O)N[C@@H](Cc1ccccc1)C(=O)OC(C)(C)C	17.6	35.3*	-4.6	-6.0
COc1cccc2sc(Nc3nc(-c4ccccn4)cs3)nc12	28.7	-4.4	-0.7	49.9*	PREPL confirm=45.6*
N#Cc1ncc(Cc2ccccc2)nc1C#N	4.2	4.1	-2.9	52.1*	PREPL confirm=37.7
CN1CCN(C(=O)C2=C[C@@H](c3ccc(C(F)(F)F)cc3)C[C@@H](OCCCCO)O2)CC1	0.7	3.9	2.7	45.4*	PREPL confirm=53.7*
COC(=O)c1c(-c2ccc(S(C)(=O)=O)cc2)sc2cc(OC)ccc12	11.6	-60.8	?	38.4
Nc1ccc(O)c2ccccc12	67.7*	.	-39.2	31.7
CCOC(=O)c1c(C)n(CC)c2ccc(OC(=O)c3ccc([N+](=O)[O-])cc3)cc12	-3.5	2.1	-4.9	48.5*
O=C(NC1CC1)C1=C[C@@H](c2ccc(C(F)(F)F)cc2)C[C@@H](OCc2ccc(CO)cc2)O1	12.3	0.0	6.5	47.1*	PREPL confirm=41.6
COc1cc(C=NNC(=O)c2nc(C)cc(C)n2)ccc1O	.	5.6	.	.
Cc1cccc2cc(C(c3nnnn3CC3CCCO3)N3CCc4ccccc4C3)c(=O)[nH]c12 (stereo not drawn)	78.6*	2.9	-10.5	3.2
CC1CCN(Cc2c(O)ccc3c(=O)c(-c4nc5ccccc5s4)c(N)oc23)CC1	22.3	-70.3	-18.6	44.5*	PREPL confirm=38.8
O=C(O)c1cc(NN=Cc2ccc(-c3ccc(F)cc3)o2)ccc1Cl	.	-16.0	.	.
N#C/C(=C\c1cccs1)c1nc2ccccc2[nH]1	.	-15.2	.	37.5
COc1ccc(NC(=O)CSc2nc3nc(C)cc(C)c3c(=O)[nH]2)cc1	6.5	.	1.0	45.2*	PREPL confirm=0.8
COc1cccc(C=NNC(=O)c2sc(N)nc2C)c1OC	.	1.4	.	.
O=C(N/N=C/c1ccc(OCc2ccccc2)cc1)c1cc[n+](Cc2ccccc2)cc1	-4.1	.	20.8	52.8*	PREPL confirm=42.3
COc1ccc(C(C)=NN=C(N)N)c(OC)c1	.	3.5	.	.
C#Cc1ccc([C@@H]2C=C(C(=O)N3CCOCC3)O[C@H](OCc3ccc(CO)cc3)C2)cc1	7.9	3.5	10.0	44.6*	PREPL confirm=43.8*
C[n+]1c(-c2ccccc2)sc([S-])c1-c1ccccc1	8.3	4.3	0.8	57.0*	PREPL confirm=68.7*
CCCOc1c(Cl)cc(C=NO)cc1OCC	.	2.7	.	.
Nc1nc(SCC(=O)c2ccc(Br)s2)n[nH]1	-4.0	-1.1	-11.4	51.5*	PREPL confirm=29.1
SMILES	Apaf-1 inh	UCH37 DUB inh	UBC13 inh	PREPL inhibitor	others
Cc1cccc2cc(-c3nc4c(C)cccn4c3NCc3ccco3)c(=O)[nH]c12	23.6	24.7*	-5.6	18.9
CCC(CO)Oc1cc(NCc2ccccc2Cl)c2ncn(C(C)C)c2c1 (stereo not drawn)	23.5	-0.4	3.6	59.7*	PREPL confirm=29.6
Nc1c(Cl)ncnc1N/N=C/c1ccc2ccccc2n1	.	.	.	64.2*	PREPL confirm=53.3*
Cc1c(N=C2C=C(Br)C(=O)C(Br)=C2)c(=O)n(-c2ccccc2)n1C	30.6	2.4	-23.3	.
CCC(C)C(C)=NNC(=O)CNS(=O)(=O)c1ccc([N+](=O)[O-])cc1 (stereo not drawn)	.	-0.2	.	.
C#CCOCCOCCOCCNc1nc(N2CCN(C(=O)[C@H](Cc3ccc(O)cc3)n3cc([C@@H](N)C(C)CC)nn3)CC2)nc(N2CCN(C(=O)[C@H](CCCCN)n3cc([C@@H](N)CO)nn3)CC2)n1 (stereo partly drawn)	-16.2	2.6	32.5	14.1
N#Cc1ccc(C(CC(=O)O)N2Cc3ccccc3C2=O)cc1 (stereo not drawn)	0.1	5.1	2.7	8.4
CC(=O)N1CCC(=NNc2nc3ccccc3[nH]2)CC1	15.1	3.2	-3.9	54.2*	PREPL confirm=6.2
